Results published in ChEMBL document CHEMBL4130608, “Isolation, Derivative Synthesis, and Structure-Activity Relationships of Antiparasitic Bromopyrrole Alkaloids from the Marine Sponge Tedania brasiliensis” (J Nat Prod, 2018).
In brackets after ≈: the same amount, converted by molar mass.

Assays:
Leishmania amazonensis [1] = experiment: Antileishmanial activity against Leishmania amazonensis MHOM/BR/1973/M2269 promastigotes after 24 hrs by MTT assay; assay type: functional, organism-based; details: MHOM/BR/1973/M2269, 24 h
Procedure, shortened: (§1)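 Promastigotes (L. amazonensis, L. infantum; 26 °C, M199 with 20% heat-inactivated FBS, hemin, adenine, L-glutamine, plus 5% human urine for L. infantum) or T. cruzi Y epimastigotes (LIT with hemin, 10% FCS, 28 °C). Exposed to a series of concentrations for 24 h. Viability read by MTT. EC50 from sigmoidal fit of concentration–response. Triplicates, repeated two or three times.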

[2] = Selectivity index, ratio of MDL50 for human HepG2 cells to IC50 for drug-sensitive blood stage Plasmodium falciparum 3D7; assay type: toxicity; details: HepG2 cells versus blood stage Plasmodium falciparum 3D7, read-out: Selectivity Index
Leishmania infantum = experiment: Antileishmanial activity against Leishmania infantum MHOM/BR/1972/LD promastigotes after 24 hrs by MTT assay; assay type: functional, organism-based; procedure, shortened: as §1
Trypanosoma cruzi = experiment: Antitrypanosomal activity against Trypanosoma cruzi Y epimastigotes after 24 hrs by MTT assay; assay type: functional, organism-based; procedure, shortened: as §1
[3] = Cytotoxicity against human HepG2 cells after 24 hrs by MTT assay; assay type: cell-based; details: read-out: MDL50
Procedure, shortened: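 HepG2 cells grown in RPMI-1640 with 10% FBS, seeded at 5 × 10^3 cells/well and allowed to adhere for 18 h. Exposed to 1,000–1 μg/mL for 24 h at 37 °C, 5% CO2. MTT (5 mg/mL stock) added for 3 h, formazan dissolved in DMSO, absorbance read at 570 and 630 nm. Viability expressed as % of untreated control after background subtraction.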

Plasmodium falciparum [4] = experiment: Antiplasmodial activity against drug-sensitive blood stage Plasmodium falciparum 3D7 by SYBR green 1 staining based fluorescence assay; assay type: functional, organism-based
Procedure, shortened: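 Sorbitol-synchronized ring-stage 3D7 exposed to a range of concentrations (samples in 0.05% DMSO), in triplicate. Then lysed with Tris/EDTA/saponin/Triton buffer containing SYBR Green I (1:20000) for 30 min. IC50 from curve fitting against untreated growth.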

BMDM = experiment: Cytotoxicity against BALB/c mouse BMDM after 24 hrs by MTT assay; assay type: cell-based
Procedure, shortened: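 Differentiated BALB/c female mouse bone marrow macrophages incubated at 37 °C with increasing concentrations for 24 h. Viability read by MTT and CC50 calculated.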

Plasmodium falciparum [5] = experiment: Antiplasmodial activity against chloroquine/cycloguanil/pyrimethamine-resistant blood stage Plasmodium falciparum K1 by SYBR green 1 staining based fluorescence assay; assay type: functional, organism-based
Procedure, shortened: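 Freshly sorbitol-synchronized ring stages were exposed in triplicate to a concentration series, solubilized in 0.05% DMSO (v/v), alongside sample-free cultures. Cells were lysed for 30 min in 20 mM Tris pH 7.5, 5 mM EDTA, 0.008% saponin and 0.08% Triton X-100 with SYBR green I (1:20000). IC50 was obtained by curve fitting against untreated growth.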

Plasmodium falciparum [6] = experiment: Antiplasmodial activity against chloroquine/pyrimethamine-resistant Plasmodium falciparum K1 assessed as reduction in [3H]hypoxanthine incorporation pretreated for 48 hrs followed by [3H]hypoxanthine addition measured after 24 hrs by liquid scintillation counting method; assay type: functional, organism-based
Leishmania amazonensis [7] = experiment: Antileishmanial activity against Leishmania amazonensis amastigotes infected in BALB/c mouse BMDM assessed as reduction in intracellular amastigotes at 50 uM after 24 hrs by microscopic analysis relative to control; assay type: functional; parameters: scale not given: the % may be the effect or the level left
Procedure, shortened: (§2)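 BALB/c bone marrow macrophages infected with stationary-phase L. amazonensis promastigotes (MOI 10) for 1 h, then washed and held 24 h at 33 °C, 5% CO2. Treated with 6.125, 25, 50 or 100 μM for 24 h at 33 °C. Cells MeOH-fixed and stained. Amastigotes counted in 300 cells per coverslip on triplicate coverslips. Expressed as % reduction versus untreated infected cells. Two independent experiments.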

Leishmania amazonensis [8] = experiment: Antileishmanial activity against Leishmania amazonensis amastigotes infected in BALB/c mouse BMDM assessed as reduction in intracellular amastigotes at 25 uM after 24 hrs by microscopic analysis relative to control; assay type: functional; parameters: scale not given: the % may be the effect or the level left; procedure, shortened: as §2
Leishmania amazonensis [9] = experiment: Antileishmanial activity against Leishmania amazonensis amastigotes infected in BALB/c mouse BMDM assessed as reduction in intracellular amastigotes at 100 uM after 24 hrs by microscopic analysis relative to control; assay type: functional; parameters: scale not given: the % may be the effect or the level left; procedure, shortened: as §2
Leishmania amazonensis [10] = experiment: Antileishmanial activity against Leishmania amazonensis amastigotes infected in BALB/c mouse BMDM assessed as reduction in intracellular amastigotes after 24 hrs by microscopic analysis; assay type: functional, organism-based; procedure, shortened: as §2
Leishmania amazonensis [11] = experiment: Antileishmanial activity against Leishmania amazonensis amastigotes infected in BALB/c mouse BMDM assessed as reduction in intracellular amastigotes at 6.125 uM after 24 hrs by microscopic analysis relative to control; assay type: functional; parameters: scale not given: the % may be the effect or the level left; procedure, shortened: as §2

O=C(NCCCCCCNCCCCCCNC(=O)c1cc(Br)c(Br)[nH]1)c1cc(Br)c(Br)[nH]1
EC50 (Leishmania amazonensis [1]): > 100 µM | selectivity ratio [2]: 101 | EC50 (Leishmania infantum): > 100 µM | EC50 (Trypanosoma cruzi): > 100 µM | CC50 at 24 h [3]: 263 µM | IC50 (Plasmodium falciparum [4]): 2 µM

O=C(NCCCCNCCCNC(=O)c1ccc[nH]1)c1ccc[nH]1
EC50 (Leishmania amazonensis [1]): > 100 µM | EC50 (Leishmania infantum): > 100 µM | EC50 (Trypanosoma cruzi): > 100 µM | IC50 (Plasmodium falciparum [4]): > 10 µM

O=C(NCCCCCNC(=O)c1cc(Br)c(Br)[nH]1)c1cc(Br)c(Br)[nH]1
EC50 (Leishmania amazonensis [1]): 19 µM | EC50 (Leishmania infantum): 24 µM | CC50 (BMDM): 52 µM | EC50 (Trypanosoma cruzi): 7 µM | IC50 (Plasmodium falciparum [4]): > 10 µM

O=C(NCCCCNCCCNC(=O)c1cccc(Cl)n1)c1cccc(Cl)n1
EC50 (Leishmania amazonensis [1]): > 100 µM | EC50 (Leishmania infantum): > 100 µM | EC50 (Trypanosoma cruzi): > 100 µM | IC50 (Plasmodium falciparum [4]): > 10 µM

CC1(C)N=C(N)N=C(N)N1c1ccc(Cl)cc1 [CYCLOGUANIL]
IC50 (Plasmodium falciparum [5]): 0.54 µM | IC50 (Plasmodium falciparum [4]): 0.01 µM

[N-]=[N+]=NCC(=O)N(CCCCNC(=O)c1cc(Br)c(Br)[nH]1)CCCNC(=O)c1cc(Br)c(Br)[nH]1
EC50 (Leishmania amazonensis [1]): > 100 µM | EC50 (Leishmania infantum): > 100 µM | EC50 (Trypanosoma cruzi): > 50 µM | IC50 (Plasmodium falciparum [4]): > 10 µM

O=C(NCCCCNCCCNC(=O)c1cc(Br)c[nH]1)c1cc(Br)c[nH]1
EC50 (Leishmania amazonensis [1]): > 100 µM | selectivity ratio [2]: ≥ 54 | EC50 (Leishmania infantum): > 100 µM | EC50 (Trypanosoma cruzi): > 100 µM | CC50 at 24 h [3]: ≥ 400 µM | IC50 (Plasmodium falciparum [4]): 7 µM

NC1=N/C(=C\CCNC(=O)c2cc(Br)c[nH]2)C(=O)N1
IC50 (Plasmodium falciparum [6]): 1.34 µg/mL (≈ 4.11 µM)

Cc1ccc(C(=O)NCCCCNCCCNC(=O)c2ccc(C)o2)o1
EC50 (Leishmania amazonensis [1]): > 100 µM | EC50 (Leishmania infantum): > 100 µM | EC50 (Trypanosoma cruzi): > 100 µM | IC50 (Plasmodium falciparum [4]): > 10 µM

O=C(NCCSCCNC(=O)c1cc(Br)c(Br)[nH]1)c1cc(Br)c(Br)[nH]1
EC50 (Leishmania amazonensis [1]): 43 µM | EC50 (Leishmania infantum): 24 µM | CC50 (BMDM): 66 µM | EC50 (Trypanosoma cruzi): 24 µM | IC50 (Plasmodium falciparum [4]): > 10 µM

CN(CCCCNC(=O)c1cc(Br)c(Br)[nH]1)CCCNC(=O)c1cc(Br)c(Br)[nH]1
EC50 (Leishmania amazonensis [1]): > 100 µM | selectivity ratio [2]: 35 | EC50 (Leishmania infantum): > 100 µM | EC50 (Trypanosoma cruzi): > 100 µM | CC50 at 24 h [3]: 160 µM | IC50 (Plasmodium falciparum [4]): 4 µM

O=C(NCCCCNCCCNC(=O)c1cc(Cl)c(Cl)[nH]1)c1cc(Cl)c(Cl)[nH]1
EC50 (Leishmania amazonensis [1]): > 100 µM | EC50 (Leishmania infantum): > 100 µM | EC50 (Trypanosoma cruzi): > 100 µM | IC50 (Plasmodium falciparum [4]): > 10 µM

O=C(NCCCNCCCCNCCCNC(=O)c1cc(Br)c(Br)[nH]1)c1cc(Br)c(Br)[nH]1
EC50 (Leishmania amazonensis [1]): 44 µM | selectivity ratio [2]: 52 | EC50 (Leishmania infantum): 18 to 19 µM | Activity (Leishmania amazonensis [7]): 51% | CC50 (BMDM): > 100 µM | Activity (Leishmania amazonensis [8]): 45.4% | Activity (Leishmania amazonensis [9]): 81.2% | Activity (Leishmania amazonensis [10]): Dose-dependent effect | EC50 (Trypanosoma cruzi): > 100 µM | CC50 at 24 h [3]: 99 µM | Activity (Leishmania amazonensis [11]): 27.3% | IC50 (Plasmodium falciparum [4]): 2 µM

O=C(NCCCCNCCCNC(=O)c1cc(Br)c(Br)o1)c1cc(Br)c(Br)o1
EC50 (Leishmania amazonensis [1]): 18 µM | selectivity ratio [2]: ≥ 125 | EC50 (Leishmania infantum): 23 µM | Activity (Leishmania amazonensis [7]): 60% | CC50 (BMDM): 82 µM | Activity (Leishmania amazonensis [8]): 35% | Activity (Leishmania amazonensis [9]): 77.4% | Activity (Leishmania amazonensis [10]): Dose-dependent effect | EC50 (Trypanosoma cruzi): > 100 µM | CC50 at 24 h [3]: ≥ 400 µM | Activity (Leishmania amazonensis [11]): 55.6% | IC50 (Plasmodium falciparum [4]): 3 µM
